Activity calls are given as the source filed them. The rule behind the calls is not given here.

Data set [1] is described as follows: (§1) Inhibition of PMPMEase (unknown origin) using RD-PNB as substrate incubated for 15 mins prior to substrate addition measured after 2 hrs by RP-HPLC analysis. Details: species or system Homo sapiens. The gist of the method:
(§2)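 Enzyme (1 μg) preincubated 15 min with inhibitor (1–1000 μM, dissolved in water), then RD-PNB (1 mM, in DMSO) added. Incubated 2 h at 37°C in 100 mM Tris-HCl pH 7.4, stopped with methanol, centrifuged. Supernatant analysed by RP-HPLC with UV detection at 260 nm. IC50 by nonlinear regression; Ki derived from previously reported RD-PNB kinetics.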

The species named for another data set is Homo sapiens. Described as §1. The gist of the method:
as §2

Data set [2] has as its system MIA PaCa-2. The data set can be described thus: (§3) Cytotoxicity against human MIAPaCa2 cells harboring K-Ras mutant oncogene after 48 hrs by fluorescence assay. The data set is classed as functional, cell-based. The gist of the method:
(§4)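 Cells from ATCC, kept at 37°C in 5% CO2 to about 80% confluence, trypsinized and plated at 1×10^4 cells/well in medium with 5% FBS. Treated with PCAIs 0–20 μM for 48 h. Viability by resazurin (0.02% in Dulbecco PBS, 20 μL added), fluorescence read after 2 h at ex 560/em 590 nm. EC50 by nonlinear regression of concentration-response.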

Data set [3] is described as follows: as §3. The data set is classed as functional, cell-based. Particulars: MIA PaCa-2, 48 h. The gist of the method:
as §4

The nature of data set [4]: Lipophilicity, log D of the compound. Particulars: octanol/water. The format is physicochemical.
Data set [5] in a line: (§5) Cytotoxicity against human BxPC3 cells after 48 hrs by fluorescence assay. The data set is classed as functional, cell-based. To be noted: BXPC-3, 48 h. The gist of the method:
as §4

The subject of data set [6] is BXPC-3. The data set is described as §5. The data set is classed as functional, cell-based. The gist of the method:
as §4

The test system of data set [7] is MIA PaCa-2. The experiment in a line: Induction of apoptosis in human MIAPaCa2 cells harboring K-Ras mutant oncogene assessed as early apoptotic cells at 2 uM after 48 hrs by acridine orange/ethidium bromide staining-based fluorescence microscopy. The data set is classed as functional, cell-based. The gist of the method: (§6)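 5×10^4 MIA PaCa-2 cells cultured in chamber slide wells and treated 48 h at 0.5, 1 and 2 μM in 5% FBS. Stained with acridine orange/ethidium bromide (10 μg/mL). Imaged by fluorescence microscopy (x40 objective, 480/30 nm excitation). Green intact nuclei scored as viable; bright green fragmented nuclei as early apoptotic; orange-red condensed nuclei as apoptotic.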

Data set [8] has as its system MIA PaCa-2. The experiment in a line: Induction of apoptosis in human MIAPaCa2 cells harboring K-Ras mutant oncogene at 0.5 to 2 uM after 48 hrs by acridine orange/ethidium bromide staining-based fluorescence microscopy. The format is functional, cell-based. The gist of the method: as §6
Data set [9] concerns MIA PaCa-2. The experiment in a line: Induction of apoptosis in human MIAPaCa2 cells harboring K-Ras mutant oncogene assessed as viable cells at 1 uM after 48 hrs by acridine orange/ethidium bromide staining-based fluorescence microscopy. The data set is classed as functional, cell-based. The gist of the method: as §6
In data set [10] the test system is BXPC-3. The data set can be described thus: Cytotoxicity against human BxPC3 cells at 20 uM after 24 to 72 hrs by fluorescence assay. The format is functional, cell-based. The gist of the method:
(§7)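 Same viability method: cells plated at 1×10^4 cells/well in 5% FBS medium, exposed to 20 μM PCAI for 24, 48 and 72 h. Resazurin (0.02% in Dulbecco PBS) added, fluorescence ex 560/em 590 nm read 2 h later.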

The subject of data set [11] is MIA PaCa-2. The experiment in a line: Cytotoxicity against human MIAPaCa2 cells harboring K-Ras mutant oncogene at 20 uM after 24 to 72 hrs by fluorescence assay. The data set is classed as functional, cell-based. The gist of the method:
as §7

Usually Ki stands for the dissociation constant of the complex between target and ligand, obtained from inhibition or displacement. As usually defined, the EC50 is the concentration giving half of the maximal effect. Read a high EC50 as a need for much substance. The term logD denotes the decadic logarithm of the distribution of all forms, ionised or not, between an organic phase and buffer at a given pH. A lower logD goes with lower lipophilicity. Regarding `CC(C)=CCC/C(C)=C/CC/C(C)=C/CSC[C@H](NC(=O)CCCCCN1CCN(C)CC1)C(=O)N1CCCCC1`, the Ki in [1] worked out at 13 µM. Moreover, the Activity entry in the data set listed under Homo sapiens, with MIA PaCa-2 [2] and in the data set with BXPC-3 [6] was “Dose-dependent effect” each time. Also, the half-maximal effective concentration (EC50) amounted to 14.3 µM in data set [3] and 8.8 µM in data set [5]. The same compound had a logD in [4] of 4.27.

In data set [1], `CC(C)=CCC/C(C)=C/CC/C(C)=C/CSC[C@H](NC(=O)CCCCCN1CCN(C)CC1)C(=O)NC1CC1` came in with a Ki of 13.8 µM. Moreover, the Activity result in the data set filed under Homo sapiens, with MIA PaCa-2 [2] and in the data set with BXPC-3 [6] was “Dose-dependent effect” in each case. Also, the EC50 in data set [3] amounted to 10.4 µM; in [5] it was 6.3 µM. The pH-dependent lipophilicity (logD) in data set [4] came out at 3.66.

In [1], `CC(C)=CCC/C(C)=C/CC/C(C)=C/CSC[C@H](NC(=O)CCCCCN1CCN(C)CC1)C(=O)NC1CCCCC1` returned an inhibitory constant (Ki) of 16.9 µM. The Activity result in the data set listed under Homo sapiens, in the data set with MIA PaCa-2 [2] and with BXPC-3 [6] was “Dose-dependent effect” throughout. The EC50 in [3] is 5.9 µM; in data set [5], 12 µM. For the same compound, in data set [4], the logD was determined as 4.99.

In the case of `CC(C)=CCC/C(C)=C/CC/C(C)=C/CSC[C@H](NC(=O)CCCCCN1CCCC1)C(=O)NC1CCCCCCC1`, the affinity in [1] corresponds to a Ki of 11.9 µM. In addition, the Activity result in the data set filed under Homo sapiens, with MIA PaCa-2 [2] and in the data set on BXPC-3 [6] was “Dose-dependent effect” throughout. The 50% effective concentration (EC50) in data set [3] was 1.9 µM; in data set [5], 4 µM. Moreover, the pH-dependent lipophilicity (logD) in data set [4] stood at 5.37.

For the compound `CC(C)=CCC/C(C)=C/CC/C(C)=C/CSC[C@H](NC(=O)CCCCCN1CCN(C)CC1)C(=O)NC1CCCCCCC1`, the result with MIA PaCa-2 [7] and in the data set with MIA PaCa-2 [8] was Active. Moreover, the Ki in data set [1] is 15.2 µM. Besides, the Activity result in the data set listed under Homo sapiens, in the data set with MIA PaCa-2 [2] and with BXPC-3 [6] was “Dose-dependent effect” throughout. Further, the values for the EC50 in [3] and in [5] were 2.5 µM and 7.5 µM, respectively. Moreover, in data set [4], the logD was 5.88. In the data set with MIA PaCa-2 [9], the outcome was inactive.

For the compound `CC(C)=CCC/C(C)=C/CC/C(C)=C/CSC[C@H](NC(=O)CCCCCN1CCN(C)CC1)C(=O)NC1CCCCCC1`, the affinity in [1] corresponds to a Ki of 17.6 µM. The Activity result in the data set filed under Homo sapiens, in the data set on MIA PaCa-2 [2] and in the data set on BXPC-3 [6] was “Dose-dependent effect” in each case. In addition, the EC50 in data set [3] was determined as 2.7 µM; in data set [5], 6.2 µM. Besides, the logD in [4] is 5.44.

`CC(C)=CCC/C(C)=C/CC/C(C)=C/CSC[C@H](NC(=O)CCCCCN1CCCC1)C(=O)N1CCCCC1`: the inhibition constant Ki in data set [1] came out at 11 µM. The Activity entry in the data set filed under Homo sapiens, with MIA PaCa-2 [2] and in the data set with BXPC-3 [6] was “Dose-dependent effect” throughout. Also, the values for the EC50 in [3] and in data set [5] were 12.4 µM and 8.7 µM, respectively. The compound also showed a logD in data set [4] of 3.76.

Take `CC(C)=CCC/C(C)=C/CC/C(C)=C/CSc1ccccc1C(=O)O` [SALIRASIB]: the outcome in the data set on BXPC-3 [10] and in the data set with MIA PaCa-2 [11] was inactive. In addition, the concentration for a half-maximal effect (EC50) in [3] and in [5] was above 20 µM throughout. The same compound had a log distribution coefficient (logD) in data set [4] of 3.43.

`CC(C)=CCC/C(C)=C/CC/C(C)=C/CSC[C@H](NC(=O)CCCCCN1CCCC1)C(=O)NC1CCCCC1` yielded a Ki in [1] of 11.2 µM. Moreover, the Activity result in the data set listed under Homo sapiens, with MIA PaCa-2 [2] and in the data set on BXPC-3 [6] was “Dose-dependent effect” throughout. For the same compound, the figures for the EC50 in [3] and in [5] were 5.6 µM and 12.7 µM, respectively. In data set [4], the pH-dependent lipophilicity (logD) is 4.48.

With `CC(C)=CCC/C(C)=C/CC/C(C)=C/CSC[C@H](NC(=O)CCCCCN1CCN(C)CC1)C(=O)NC1CCCC1`, in data set [1], the Ki was found to be 10.1 µM. In addition, the Activity entry in the data set listed under Homo sapiens, in the data set with MIA PaCa-2 [2] and with BXPC-3 [6] was “Dose-dependent effect” each time. Moreover, the EC50 is 10.9 µM in data set [3] and above 20 µM in data set [5]. The compound further yielded a log distribution coefficient (logD) in [4] of 4.55.

The compound `CC(C)=CCC/C(C)=C/CC/C(C)=C/CSC[C@H](NC(=O)CCCCCN1CCN(C)CC1)C(=O)N1CCCC1` had an inhibitory constant (Ki) in [1] of 20 µM. Also, the Activity entry in the data set listed under Homo sapiens, with MIA PaCa-2 [2] and with BXPC-3 [6] was “Dose-dependent effect” each time. Also, the concentration giving a half-maximal response (EC50) in data set [3] is 6 µM; in [5], 3.2 µM. Besides, in data set [4], the pH-dependent lipophilicity (logD) was determined as 3.82.

Regarding `CC(C)=CCC/C(C)=C/CC/C(C)=C/CSC[C@H](NC(=O)CCCCCN1CCCC1)C(=O)NC1CC1`, the inhibitory constant (Ki) in data set [1] was 17.5 µM. In addition, the Activity result in the data set filed under Homo sapiens, with MIA PaCa-2 [2] and with BXPC-3 [6] was “Dose-dependent effect” in each case. The 50% effective concentration (EC50) in [3] and in [5] was above 20 µM throughout. The compound also gave a pH-dependent lipophilicity (logD) in data set [4] of 3.15.

`CC(C)=CCC/C(C)=C/CC/C(C)=C/CSC[C@H](NC(=O)CCCCCN1CCCC1)C(=O)NC1CCCCCC1` came in with a Ki in data set [1] of 11.6 µM. For the same compound, the Activity entry in the data set listed under Homo sapiens, in the data set on MIA PaCa-2 [2] and with BXPC-3 [6] was “Dose-dependent effect” each time. For the same compound, the EC50 was 6.8 µM in [3] and 5.8 µM in data set [5]. In [4], this compound returned a pH-dependent lipophilicity (logD) of 4.93.

`CC(C)=CCC/C(C)=C/CC/C(C)=C/CSC[C@H](NC(=O)CCCCCN1CCCC1)C(=O)NC1CCCC1` showed an inhibitory constant (Ki) in data set [1] of 3.7 µM. Moreover, the Activity result in the data set filed under Homo sapiens, in the data set with MIA PaCa-2 [2] and in the data set on BXPC-3 [6] was “Dose-dependent effect” in each case. Moreover, the EC50 in [3] came to 3.2 µM; in data set [5] it was 6.8 µM. The same compound showed a pH-dependent lipophilicity (logD) in [4] of 4.04.

In turn, `CC(C)=CCC/C(C)=C/CC/C(C)=C/CSC[C@H](NC(=O)CCCCCN1CCCC1)C(=O)N1CCCC1` displayed a Ki in data set [1] of 9.7 µM. The Activity result in the data set listed under Homo sapiens, in the data set on MIA PaCa-2 [2] and with BXPC-3 [6] was “Dose-dependent effect” throughout. Besides, the results for the EC50 in data set [3] and in data set [5] were 10.8 µM and 6.5 µM, respectively. Further, in data set [4], the pH-dependent lipophilicity (logD) was determined as 3.31.

In the case of `CC(C)=CCC/C(C)=C/CC/C(C)=C/CSc1ccccc1C(N)=O`, the outcome in the data set on BXPC-3 [10] and in the data set on MIA PaCa-2 [11] was inactive. The EC50 in data set [3] and in data set [5] was above 20 µM throughout. In data set [4], this compound yielded a log distribution coefficient (logD) of 6.03.

The record behind these values is ChEMBL document CHEMBL3259659, “Polyisoprenylated methylated protein methyl esterase: a putative biomarker and therapeutic target for pancreatic cancer” (Eur J Med Chem, 2014).
